From ChEMBL document CHEMBL4325899, “Synthesis and photocytotoxic activity of [1,2,3]triazolo[4,5-h][1,6]naphthyridines and [1,3]oxazolo[5,4-h][1,6]naphthyridines” (Eur J Med Chem, 2019)
Activity calls are given as the source filed them. The rule behind the calls is not given here.

Legend:
MCF7 [1] = test: Induction of ROS generation in human MCF7 cells at 0.4 uM preincubated for 30 mins followed by irradiation at 1.5 J/cm2 for 2 hrs by H2DCFDA probe-based fluorescence assay (reference value: 100%); assay type: functional
How it was run: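 MCF7 cells (3x10^4/well) seeded 24 h ahead to 80–90% confluence. Compound given for 30 min in phenol red- and serum-free medium. H2DCFDA (10 µM) added 15 min before irradiation at ~365 nm, 1.5 J/cm2. Fluorescence read 2 h after light (ex 485, em 535 nm) as % of untreated irradiated controls. Non-irradiated plates run alongside; three independent experiments.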

MCF7 [2] = test: Induction of mitochondrial dysfunction in human MCF7 cells assessed as mitochondria fusion at 400 nM after 6 hrs in presence of UV irradiation by Mitotracker Orange CMTM-ROS staining-based confocal microscopic analysis; assay type: functional, cell-based
How it was run: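 MCF7 cells (4x10^5) on glass slides for 24 h. Live-labelled with MitoTracker Orange CMTM-ROS (150 nM) for 45 min in phenol red- and serum-free medium. Compound then added and cells irradiated at 365 nm (1.5 J/cm2). Fixed in 2% PFA and nuclei counterstained. Mitochondrial network morphology imaged by confocal microscopy (ex 543, em 560–620 nm) 6 h post-treatment, with untreated, irradiated and non-irradiated controls.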

MCF7 [3] = test: Induction of lysosomal activation in human MCF7 cells at 400 nM after 6 hrs under UV-irradiation by Lysotracker Green DND 26 staining-based confocal microscopic analysis; assay type: functional, cell-based
How it was run: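 MCF7 cells (4x10^5) on glass slides for 24 h. Medium replaced with phenol red- and serum-free medium containing LysoTracker Green DND-26 (175 nM) for 45 min. Compound then added and cells irradiated at 365 nm (1.5 J/cm2). Cells then PBS-washed, fixed in 2% PFA and mounted. Acidic compartments imaged by confocal microscopy (ex 488, em 500–530 nm) against non-irradiated and untreated controls.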

A-375 = test: Phototoxicity against human A375 cells preincubated for 5 mins followed by compound washout and subsequent UV irradiation at 1.5 J/cm2 for 5 mins measured after 72 hrs by MTT assay; assay type: functional, cell-based; conditions: A-375, light or radiation study
How it was run: (§1)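 Compounds were diluted in DMSO (0.5% final), applied in triplicate for 5 min, then washed out with PBS. After medium removal, cells were irradiated on ice for 5 min at 365 nm (1.5 J/cm²) and then kept 72 h at 37 °C. Viability was read by MTT at 540 nm and expressed relative to 0.5% DMSO controls given the same treatment. EC50 is the concentration killing 50%, as the mean ± SD of at least three experiments.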

HT-29 = test: Phototoxicity against human HT-29 cells preincubated for 5 mins followed by compound washout and subsequent UV irradiation at 1.5 J/cm2 for 5 mins measured after 72 hrs by MTT assay; assay type: functional, cell-based; conditions: HT-29, light or radiation study; how it was run: as §1
MCF7 [4] = test: Phototoxicity against human MCF7 cells preincubated for 5 mins followed by compound washout and subsequent UV irradiation at 1.5 J/cm2 for 5 mins measured after 72 hrs by MTT assay; assay type: functional, cell-based; conditions: MCF7, light or radiation study; how it was run: as §1
MCF-10A = test: Phototoxicity against human MCF10A cells preincubated for 5 mins followed by compound washout and subsequent UV irradiation at 1.5 J/cm2 for 5 mins measured after 72 hrs by MTT assay; assay type: cell-based; conditions: light or radiation study; how it was run: as §1
[5] = Dark toxicity against human A375 cells preincubated for 5 mins followed by compound washout and measured after 72 hrs by MTT assay; assay type: cell-based, A-375
How it was run: (§2)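 Cells were plated and allowed to attach overnight. Compounds were diluted in DMSO (0.5% final), with each concentration in triplicate, and applied for 5 min. Cells were then washed in PBS and given fresh medium. Without irradiation, cells were held 72 h at up to 50 μM. MTT (5 mg/mL stock) was added for 4 h, crystals were dissolved in SDS/HCl overnight, and absorbance was read at 540 nm. CC50 is the concentration killing 50% of cells, taken as the mean of at least three experiments.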

[6] = Dark toxicity against human HT-29 cells preincubated for 5 mins followed by compound washout and measured after 72 hrs by MTT assay; assay type: cell-based; how it was run: as §2
[7] = Dark toxicity against human MCF7 cells preincubated for 5 mins followed by compound washout and measured after 72 hrs by MTT assay; assay type: cell-based; how it was run: as §2
[8] = Dark toxicity against human MCF10A cells preincubated for 5 mins followed by compound washout and measured after 72 hrs by MTT assay; assay type: cell-based, MCF-10A; how it was run: as §2
MCF7 [9] = test: Induction of ROS generation in human MCF7 cells at 2 uM preincubated for 30 mins followed by irradiation at 1.5 J/cm2 for 2 hrs by H2DCFDA probe-based fluorescence assay; assay type: functional, cell-based
How it was run: (§3)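 MCF7 cells (3x10⁴) were plated 24 h ahead to reach 80–90% confluence. Compounds were applied for 30 min in phenol-red-free, serum-free medium, and H2DCFDA (10 µM) was added 15 min before irradiation (1.5 J/cm², ~365 nm) or no irradiation. DCF fluorescence (485/535 nm) was read 2 h after light and expressed relative to untreated controls (100%). PMA (400 nM) served as positive control; three independent experiments.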

MCF7 [10] = test: Induction of apoptosis in human MCF7 cells assessed as viable cells at EC50 after 4 hrs in presence of photoirradiation by Annexin V-FITC/propidium iodide staining-based flow cytometric analysis (reference value: 95%); assay type: functional
MCF7 [11] = test: Induction of apoptosis in human MCF7 cells assessed as apoptotic cells at EC50 after 4 hrs in presence of photoirradiation by Annexin V-FITC/propidium iodide staining-based flow cytometric analysis relative to control; assay type: functional
MCF7 [12] = test: Induction of apoptosis in human MCF7 cells assessed as necrotic cells at EC50 after 4 hrs in presence of photoirradiation by Annexin V-FITC/propidium iodide staining-based flow cytometric analysis relative to control; assay type: functional
MCF7 [13] = test: Induction of lysosomal activation in human MCF7 cells at 2 uM after 2 hrs in presence of UV irradiation by Lysotracker Green DND 26 staining-based confocal microscopic analysis; assay type: functional, cell-based
How it was run: (§4)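 MCF7 cells (4x10⁵) on glass slides were loaded with LysoTracker Green DND-26 (175 nM) for 45 min in phenol-red-free, serum-free medium, before 2 µM compound with or without UV activation. Cells were fixed in 2% PFA 20 min or 2 h after UV and imaged confocally (ex 488 nm, em 500–530 nm). Controls were untreated cells with and without irradiation, and cells given PMA (400 nM).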

MCF7 [14] = test: Induction of lysosomal activation in human MCF7 cells at 2 uM after 2 hrs in absence of UV irradiation by Lysotracker Green DND 26 staining-based confocal microscopic analysis; assay type: cell-based; conditions: mcf7, 2 h; how it was run: as §4
MCF7 [15] = test: Induction of mitochondrial dysfunction in human MCF7 cells at 2 uM after 2 hrs in presence of UV irradiation by Mitotracker Orange CMTM-ROS staining-based confocal microscopic analysis; assay type: functional, cell-based
How it was run: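 MCF7 cells (4x10⁵) were plated on glass slides for 24 h. They were then loaded with MitoTracker Orange CMTM-ROS (150 nM) for 45 min in phenol-red-free, serum-free medium, before 2 µM compound and UV photoactivation. Cells were fixed in 2% PFA 20 min or 2 h after UV and imaged confocally (ex 543 nm, em 560–620 nm). PMA (400 nM) served as ROS-inducer control.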

[16] = Solubility of the compound in DMSO; assay type: physicochemical
MCF7 [17] = test: Cell cycle arrest in human MCF7 cells assessed as accumulation of cells at subG1 phase at EC50 after 24 hrs under UV-irradiation by propidium iodide staining-based flow cytometric analysis (reference value: 4.8%); assay type: functional
MCF7 [18] = test: Cell cycle arrest in human MCF7 cells assessed as accumulation of cells at G0/G1 phase at EC50 after 24 hrs under UV-irradiation by propidium iodide staining-based flow cytometric analysis (reference value: 44.2%); assay type: functional
MCF7 [19] = test: Cell cycle arrest in human MCF7 cells assessed as accumulation of cells at S phase at EC50 after 24 hrs under UV-irradiation by propidium iodide staining-based flow cytometric analysis (reference value: 24.7%); assay type: functional
MCF7 [20] = test: Cell cycle arrest in human MCF7 cells assessed as accumulation of cells at G2/M phase at EC50 after 24 hrs under UV-irradiation by propidium iodide staining-based flow cytometric analysis (reference value: 26.3%); assay type: functional
[21] = Photogeneration of oxygen in aqueous acetonitrile/water solution at 2.3 x 10^-5M measured after 1 hr under 150W irradiation by ADPA probe based spectra analysis
MCF7 [22] = test: Induction of ROS generation in human MCF7 cells at 0.5 to 2 uM measured after 30 mins under dark condition by H2DCFDA probe-based fluorescence assay; assay type: cell-based; conditions: mcf7, 0.5 h; how it was run: as §3
MCF7 [23] = test: Induction of ROS generation in human MCF7 cells at 2 uM measured after 30 mins under dark condition by H2DCFDA probe-based fluorescence assay; assay type: cell-based; conditions: mcf7, 0.5 h; how it was run: as §3

CCCCCCCCCCCCCC(=O)O[C@@H]1[C@@H](C)[C@@]2(O)[C@@H](C=C(CO)C[C@]3(O)C(=O)C(C)=C[C@@H]23)[C@@H]2C(C)(C)[C@]12OC(C)=O [PHORBOL MYRISTATE ACETATE]
Activity (MCF7 [1]): 120% | Activity (MCF7 [2]): Active | Activity (MCF7 [3]): Active

COc1ccc(-n2nnc3c4nc(C)ccc4c(C)nc32)cc1
EC50 (A-375): > 50 µM | EC50 (HT-29): > 50 µM | EC50 (MCF7 [4]): > 50 µM | EC50 (MCF-10A): > 50 µM | CC50 at 72 h [5]: > 50 µM | CC50 at 72 h [6]: > 50 µM | CC50 at 72 h [7]: > 50 µM | CC50 at 72 h [8]: > 50 µM | Activity (MCF7 [9]): inactive | Activity (MCF7 [10]): 90% | Activity (MCF7 [11]): 4% | Activity (MCF7 [12]): 7% | Activity (MCF7 [13]): inactive | Activity (MCF7 [14]): Non-Toxic | Activity (MCF7 [15]): inactive | solubility [16]: Soluble | Activity (MCF7 [17]): 4.5% | Activity (MCF7 [18]): 43.2% | Activity (MCF7 [19]): 25.7% | Activity (MCF7 [20]): 26.6% | Activity [21]: Active | Activity (MCF7 [22]): Non-Toxic | Activity (MCF7 [23]): Non-Toxic
